Mdm2-MdmX inh: inhibitors of human Mdm2-MdmX association, primary screen, cell-based, luminescence, split luciferase, SaOS-2, uHTS. SaOS-2 split-luciferase Mdm2/MdmX complementation. inhibition, % at 8 µM. Protein Mdm4 (Homo sapiens) + E3 ubiquitin-protein ligase Mdm2 (Homo sapiens), …. 330,000 tested, 3% active;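 active means inhibition of at least 50% at 8 µM in the primary screen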
Target sequence (O15151 whole entry, looked up): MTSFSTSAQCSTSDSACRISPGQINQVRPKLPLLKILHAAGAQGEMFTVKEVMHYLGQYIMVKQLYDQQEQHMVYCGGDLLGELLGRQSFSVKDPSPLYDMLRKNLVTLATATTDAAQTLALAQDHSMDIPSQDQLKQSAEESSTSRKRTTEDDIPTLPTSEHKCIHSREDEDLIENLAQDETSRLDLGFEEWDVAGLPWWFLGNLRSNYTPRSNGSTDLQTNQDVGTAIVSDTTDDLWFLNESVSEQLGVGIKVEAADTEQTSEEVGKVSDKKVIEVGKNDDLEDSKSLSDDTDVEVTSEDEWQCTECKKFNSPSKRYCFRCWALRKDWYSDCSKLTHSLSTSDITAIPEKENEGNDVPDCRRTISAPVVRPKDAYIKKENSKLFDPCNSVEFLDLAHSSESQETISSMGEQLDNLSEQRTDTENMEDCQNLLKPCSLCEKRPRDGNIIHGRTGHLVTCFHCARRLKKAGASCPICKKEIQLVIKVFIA
Target sequence (Q00987 whole entry, looked up): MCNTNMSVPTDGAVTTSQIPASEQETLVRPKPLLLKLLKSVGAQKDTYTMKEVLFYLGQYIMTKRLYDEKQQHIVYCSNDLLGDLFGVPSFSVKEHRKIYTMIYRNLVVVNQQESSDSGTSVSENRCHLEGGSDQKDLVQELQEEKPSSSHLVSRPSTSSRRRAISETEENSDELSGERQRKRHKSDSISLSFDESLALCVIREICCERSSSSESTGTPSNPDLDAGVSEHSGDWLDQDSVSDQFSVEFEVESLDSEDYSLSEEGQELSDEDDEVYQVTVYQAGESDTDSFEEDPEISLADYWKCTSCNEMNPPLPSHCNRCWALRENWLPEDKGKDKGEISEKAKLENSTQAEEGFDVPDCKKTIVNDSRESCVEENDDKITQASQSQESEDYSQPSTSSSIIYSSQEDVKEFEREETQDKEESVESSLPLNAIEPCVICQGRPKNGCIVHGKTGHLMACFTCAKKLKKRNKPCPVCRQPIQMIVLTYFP
UPR CHOP act: activators of apoptotic CHOP UPR arm, primary screen, cell-based, CHO-CHOP luciferase reporter, luminescence, uHTS; AID 449763, 2010; UPR activation; percent of tunicamycin response over DMSO baseline; 330,000 tested, 0.34% active; activation, % at 10 µM;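 active means at 10 µM dose, activation of 40% or more, normalized to positive control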;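 further: 100% = tunicamycin at 10 µg/mL and 0% = DMSO alone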
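Evaluation: % reporter activation, DMSO baseline versus tunicamycin full activation; System: CHO-CHOP luciferase reporter cell line; Input: 500 cells/well; Incubation: 6 h compound treatment, 37 °C; Measured by: Steady-Glo luciferase luminescence; Dosing: one dose, 10 µM in 0.5% DMSO; Buffer or medium: F12 medium, 10% FBS; Benchmarks: positive tunicamycin 10 µg/mL, negative DMSO alone.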
UPR XBP1 act: activators of adaptive XBP1 UPR arm, primary screen, cell-based, CHO-XBP1 luciferase reporter, luminescence, uHTS; AID 463104, 2010; 330,000 tested, 0.33% active; activation, % at 20 µM; IRE1-XBP1 UPR activation; percent of tunicamycin response, DMSO as zero;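 active means versus positive control, 20 µM dose yields 30% or more activation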;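 further: 100% = tunicamycin at 10 µg/mL and 0% = DMSO only wells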
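incubation = overnight seeding at 37 °C, 6 h compound treatment at 37 °C | assay system = CHO-XBP1 cells stably carrying IRE1-XBP1-driven luciferase reporter | input = 1000 cells per well | detection = luciferase luminescence | dosing = single point, 20 µM final compound, 1% DMSO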
Beta2AR agonist: beta2AR agonists driving receptor internalization, primary screen, cell-based, FAP fluorogen, flow cytometry | Am2.2-beta2AR cells | response, % (test concentration not listed) | 340,000 tested, 0.43% active;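 active means response above a set limit, near 3 SD of response in nonfluorescent compounds, cut at about 42% in these data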
MDM2 E3 inh: MDM2-luciferase reporter signal enhancers, primary screen, MDM2 E3 ligase inhibitor project, cell-based, luminescence, 1536-well. signal enhancement, % at 5 µM. 210,000 tested, 0.11% active. cell-based MDM2 ubiquitination luciferase reporter, 2 h; 0 = plate control, 100 = twice control, blank-subtracted. E3 ubiquitin-protein ligase Mdm2 (Homo sapiens), Q00987. AID 1230, 2008;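 active means signal enhancement of 30% or more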;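 further: luminescence tracks abundance of the self-degrading MDM2-luciferase fusion protein; higher signal means inhibition of MDM2 E3 ligase activity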
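test system = mammalian cells stably expressing self-ubiquitinating, self-degrading MDM2 E3–luciferase fusion | quantity = 2000 cells/well | incubation = cell settling 4 h, compound treatment 2 h, both 37 °C | signal = luminescence with SteadyLite reagent, 15 min at room temperature | evaluation = % enhancement relative to plate controls after blank subtraction | benchmarks = plate controls and plate blanks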
Dynein transport: inhibitors of GR-EGFP nuclear translocation, primary screen, dynein cargo transport inhibitor project, imaging, high-content, 3617.4 mouse cells | test concentration mostly 20 µM; stimulated with dexamethasone, 1 µM; stronger effect = lower value | AID 1381, 2008 | 220,000 tested, 0.47% active | z-score, hits read low;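 active means plate z-score of nuclear minus cytoplasmic receptor signal below a set negative limit, without overly bright fluorescence or cell loss, cut at about -3.5 in these data, passing the limit was not always enough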;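 further: z-score of nuclear minus cytoplasmic ring GR-EGFP intensity difference per well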
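Buffer or medium: tet-free medium with charcoal-stripped serum / Also added: dexamethasone agonist, 1.0 µM final, for 30 min / Timing: induction 48 h, compound 1 h, agonist 30 min / Measured by: high-content fluorescence imaging after fixation / Read-out: nuclear-to-cytoplasmic GR-EGFP distribution per well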
Mdm2-MdmX conf: Mdm2-MdmX complex disruptors, retested hits, confirmation, luminescence, single concentration; shares compounds with Mdm2-MdmX inh; Mdm2-MdmX binding, luminescent assay; inhibition, % at 8 µM; 10,000 tested, 55% active; AID 489028, 2010; in the data active means inhibition above about 40%
Full FLuc ctr: full-length luciferase signal inhibition, confirmation, counter-screen for Mdm2/MdmX interaction inhibitor project, cell-based, single concentration, SaOS-2; SaOS-2 full-length luciferase counterscreen, luminescence; inhibition, % at 8 µM; 6,200 tested, 77% active; shares compounds with Mdm2-MdmX inh; AID 504607, 2011;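 active means mean inhibition at 8 µM reaching about 37%, which flags the compound as non-specific, limit read from the data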;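 further: p53-null SaOS-2 cells with luciferase driven by a doxycycline-inducible promoter; compound on cells about two nights before reading with doxycycline added after day one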
The depositor's hits bear a star; x = not tested or not shown. Shown are actives, neighbours in structure and some others; about 3.7% of the full set was active somewhere.

SMILES	Mdm2-MdmX inh	UPR CHOP act	UPR XBP1 act	Beta2AR agonist	MDM2 E3 inh	Dynein transport	Mdm2-MdmX conf	Full FLuc ctr
O=C(N/N=C/c1ccc2c(c1)OCO2)c1cc(-c2ccncc2)nc2ccccc12	51.1*	1.2	9.7	16.4	5.5	0.028	44.5*	58.9*
COc1ccc([C@H]2CC(=O)C=C(c3cc(OC)ccc3OC)C2)cc1	50.7*	0.1	1.1	-5.4	x	x	51.4*	53.8*
CCn1c(=O)c2c(nc(SCC(=O)Nc3ccccc3)n2C)n(C)c1=O	15.5	2.7	4.4	-9.9	x	x	x	x
CN(C)CCNc1ncnc2c1sc1nc(N3CCOCC3)c3c(c12)CC(C)(C)SC3	70.2*	1.6	9.1	21.0	3.5	0.928	44.5*	75.2*
CN(C)CCNC(=O)COc1ccc(C23CC4CC(CC(C4)C2)C3)cc1	65.5*	6.1	5.1	21.3	-22.1	1.67	23.2	x
Clc1nc(Cl)nc(-c2cn(-c3ccccc3)c3ccccc23)n1	13.0	0.1	-2.3	-0.5	-2.5	-0.0929	x	x
C/C(=C\[C@@H](NP(=O)(c1ccccc1)c1ccccc1)c1ccccc1)CO[Si](c1ccccc1)(c1ccccc1)C(C)(C)C	75.6*	2.6	1.0	-1.0	x	x	9.7	x
COc1nc(NCCc2ccc(OC)c(OC)c2)nc(OC)n1	-4.5	1.1	-0.3	-3.5	2.7	-1.07	x	x
CCOC(=O)N1CCN(C(=O)COC(=O)C2CCN(S(=O)(=O)c3c(Cl)cccc3Cl)CC2)CC1	21.4	0.9	-5.1	-9.8	x	x	x	x
O=C(Cc1nnc(NC(=O)Nc2ccccc2)s1)Nc1ccccc1	9.7	-0.4	-1.5	-10.2	-9.4	1.34	x	x
COc1ccccc1NS(=O)(=O)c1cccc(C(=O)NCC2(N3CCCCC3)CCCCC2)c1	x	x	x	12.2	x	x	x	x
CCn1c(COc2ccc(C)cc2)nnc1SCc1nc2ccccc2[nH]1	26.0	4.3	-1.0	-6.6	1.8	1.07	x	x
O=C(O)c1ccc(CNC(=O)C23CC4CC(CC(C4)C2)C3)cc1	18.8	0.2	-1.9	3.3	x	x	x	x
CCOC(=O)c1nn(-c2ccc(Br)cc2)cc1C(=O)c1cccc2ccccc12	62.0*	2.2	-1.0	-1.6	1.2	0.332	5.3	x
Cc1ccc(-c2nc3ccccc3o2)cc1NC(=S)NC(=O)/C=C/c1ccco1	54.9*	2.3	1.2	0.1	6.6	0.0402	30.3	x
CCCCN(CC)CCCNC(=O)c1cc2c(=O)[nH]c3ccccc3c2s1	23.7	0.2	-1.5	-4.1	x	x	x	x
CC1CCCC(C)N1C(=O)COC(=O)C1CCN(S(=O)(=O)c2ccc3c(c2)OCCO3)CC1 (centres undefined)	24.7	-1.2	-1.2	1.3	x	x	x	x
O=C(CCCCl)Nc1c2c(nn1-c1ccccc1)CSC2	7.8	-0.5	3.4	-4.5	x	x	x	x
O=C(O)CN1C(=O)C(=O)N(Cc2ccc(C(F)(F)F)cc2)C1=O	x	x	x	-5.5	x	x	x	x
O=C(Nc1nnc(-c2ccccc2Cl)s1)c1ccccc1F	86.3*	4.5	-1.2	-4.8	x	x	-8.4	x
CCOC(=O)c1sc(NC(=O)CN(CC(C)C)CC(C)C)c(C(=O)OCC)c1C	60.7*	8.5	0.8	10.7	x	-0.0757	0.0	x
Cc1cc2c(=O)n(Cc3ccco3)c(SCC(=O)N3CCCc4ccccc43)nc2s1	56.9*	0.8	4.2	5.7	-21.1	-1.54	20.8	x
O=C(NCc1nc2ccccc2[nH]1)C1=C[C@H](C2CCCCC2)C[C@H](OCc2ccc(CO)cc2)O1	68.1*	-1.2	-2.3	4.2	x	-0.491	44.0*	66.9*
COc1cccc(/C=N/NC(=O)CNC(=O)C(c2ccccc2)c2ccccc2)c1O	57.2*	2.7	-0.4	16.1	x	x	67.6*	28.6
Cc1cccc(Oc2ccccc2NC(=O)CSCC(=O)Nc2cc(C)on2)c1	66.7*	1.4	-3.2	1.7	x	x	57.9*	108.5*
SMILES	Mdm2-MdmX inh	UPR CHOP act	UPR XBP1 act	Beta2AR agonist	MDM2 E3 inh	Dynein transport	Mdm2-MdmX conf	Full FLuc ctr
Cn1c(N)c(C(=O)COC(=O)c2cc(S(=O)(=O)N3CCOCC3)ccc2F)c(=O)n(C)c1=O	82.0*	-1.1	-1.8	11.3	x	x	28.4	x
Cc1cn([C@H]2C[C@H](O)[C@@H](CCC(=O)NCCc3cnc[nH]3)O2)c(=O)[nH]c1=O	x	x	x	-1.9	x	x	x	x
CCOc1ccccc1C(=O)N(Cc1ccc(C)o1)C1CCS(=O)(=O)C1 (centres undefined)	-3.7	0.1	-1.9	-4.1	x	x	x	x
COc1cc(N=C2C(=O)N3c4c(cccc42)C(C)=CC3(C)C)cc(OC)c1	-0.7	-1.0	-2.3	16.6	6.5	0.799	x	x
COc1ccc(OC)c(-c2nn(-c3ccccc3)cc2C(=O)N2CCc3ccccc3C2)c1	15.6	1.9	-2.1	1.6	x	x	x	x
CC(=O)c1ccc(N2CCN(C(=O)c3noc4c3CSc3ccccc3-4)CC2)cc1	50.6*	4.9	-2.9	-1.2	x	x	-12.2	x
COc1ccc2nc(N/C(N)=N/C(=S)Nc3c(C)cccc3C)nc(C)c2c1	57.1*	-1.0	1.4	-5.3	-35.2	-0.289	41.1*	67.8*
CCOC(=O)/C(C#N)=C\c1cc(C)n(-c2ccccc2)c1C	55.8*	0.7	-3.3	6.2	-9.3	-0.636	79.3*	154.7*
Cc1cccc(C)c1OCC(=O)Nc1cccc(-c2nnc(-c3ccccc3)o2)c1	61.2*	-2.1	1.9	17.9	1.5	-0.119	19.6	x
O=C(C[C@H]1C/C=C\C[C@H](NC(=O)OCC2c3ccccc3-c3ccccc32)C(=O)O[C@H](c2ccccc2)CNC1=O)N[C@H](CO)Cc1ccccc1	78.5*	0.3	-1.5	-10.6	x	x	47.0*	56.2*
O=C(Cn1c(=O)c2cccn2c2cccnc21)N1CCN(c2ccc(Cl)cc2)CC1	23.5	-1.4	-5.1	-6.7	x	x	x	x
CCOC(=O)C1CCN(C(=O)c2c(C)oc3c2C(=O)c2ccccc2C3=O)CC1	57.9*	-1.4	0.1	3.4	x	-0.0778	45.2*	67.0*

Bioassay records (PubChem BioAssay)
